Results on 76 sequences are retold here after the array DNA melting data of Ke et al. (doi:10.1101/2024.01.08.574731).

Data set [1] is described as follows: melting temperature; fluorescence melt of hairpins on a sequencing array, two-state fit, raised by 9.35 °C to match UV melts. To be noted: sodium 0.088 M. In a few lines:
(§1)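 In 50 mM Na-HEPES pH 8.0 containing 25 mM NaCl, hairpins from the library on a sequenced MiSeq flow cell were imaged for Cy3 fluorescence at 2.5 °C steps up to 60 °C, with Cy3 and quencher oligos annealed. After normalisation to pre-quench Cy3 and to control constructs, two-state fits with bootstrapping gave melting temperature and folding enthalpy. Four replicates were combined by inverse-variance weighting, and fitted temperatures were shifted up by 9.35 °C to match UV melts.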

Data set [2] can be described thus: folding enthalpy; higher = less favourable; fluorescence melt of hairpins on a sequencing array, two-state fit. The settings on record: sodium 0.088 M. In a few lines: as §1

Take GATCAGTCGCTGATC ((((((...)))))): the Tm in data set [1] was found to be 49.8 °C. Moreover, in data set [2], the folding enthalpy was -29.6 kcal/mol.
For GATCAGTGGACTGATC ((((((....)))))) the same measures were 51.8 °C and -37 kcal/mol.
Regarding GATCAGTTACTGATC ((((((...)))))), the Tm in data set [1] came out at 51.4 °C. In data set [2], the folding enthalpy is -41.7 kcal/mol.
Turning to GATCAGTTTTCTGATC ((((((....)))))), the Tm in data set [1] amounted to 52.3 °C. Moreover, in data set [2], the folding enthalpy was -30.5 kcal/mol.
GATCATAAGGATGATC ((((((....)))))): the Tm in data set [1] is 45.3 °C. Moreover, the folding enthalpy in data set [2] is -32.5 kcal/mol.
Turning to GATCATAATATGATC ((((((...)))))), the Tm in data set [1] was 46.3 °C. Moreover, in data set [2], the folding enthalpy was -30.7 kcal/mol.
For GATCATAATGATGATC ((((((....)))))) the same measures were 45.6 °C and -29.9 kcal/mol.
For GATCATACAAATGATC ((((((....)))))) the same measures were 44.6 °C and -33.6 kcal/mol.
For GATCATACAATGATC ((((((...)))))) the same measures were 48.4 °C and -39.5 kcal/mol.
Consider GATCATACCATGATC ((((((...)))))), for which the Tm in data set [1] turned out to be 48.9 °C. In data set [2], the folding enthalpy is -40.3 kcal/mol.
For GATCATACCGATGATC ((((((....)))))) the same measures were 46.9 °C and -35.7 kcal/mol.
For GATCATACCTATGATC ((((((....)))))) the same measures were 48.6 °C and -41.5 kcal/mol.
Consider GATCATACGCATGATC ((((((....)))))), for which the Tm in data set [1] turned out to be 48 °C. For the same sequence, the folding enthalpy in data set [2] was -37 kcal/mol.
For GATCATACTATGATC ((((((...)))))) the same measures were 48.1 °C and -35.7 kcal/mol.
For GATCATACTCATGATC ((((((....)))))) the same measures were 46.7 °C and -34 kcal/mol.
For GATCATAGACATGATC ((((((....)))))) the same measures were 45.7 °C and -34.4 kcal/mol.
GATCATAGCTATGATC ((((((....)))))): the Tm in data set [1] stood at 50.7 °C. For the same sequence, in data set [2], the folding enthalpy was -47.4 kcal/mol.
For GATCATAGGGATGATC ((((((....)))))) the same measures were 47.3 °C and -34.1 kcal/mol.
For GATCATATAAATGATC ((((((....)))))) the same measures were 43.7 °C and -29.9 kcal/mol.
For GATCATATGATGATC ((((((...)))))) the same measures were 48.1 °C and -31.3 kcal/mol.
GATCATATGCATGATC ((((((....)))))): the Tm in data set [1] came to 48.2 °C. Besides, the folding enthalpy in data set [2] is -40.4 kcal/mol.
GATCATATTATGATC ((((((...)))))): the Tm in data set [1] was 48.6 °C. Moreover, the folding enthalpy in data set [2] was -35.9 kcal/mol.
For GATCATATTGATGATC ((((((....)))))) the same measures were 47.3 °C and -31.9 kcal/mol.
For GATCATCAAAATGATC ((((((....)))))) the same measures were 45 °C and -33.3 kcal/mol.
As for GATCATCAACATGATC ((((((....)))))), the Tm in data set [1] is 42.6 °C. For the same sequence, the folding enthalpy in data set [2] was -28.6 kcal/mol.
For GATCATCCAAATGATC ((((((....)))))) the same measures were 46.3 °C and -36.9 kcal/mol.
Take GATCATCCGAATGATC ((((((....)))))): in data set [1], the Tm is 47.2 °C. Also, the folding enthalpy in data set [2] was -30.3 kcal/mol.
For GATCATCGAAATGATC ((((((....)))))) the same measures were 44.2 °C and -29 kcal/mol.
For GATCATCGCGATGATC ((((((....)))))) the same measures were 59.7 °C and -48.5 kcal/mol.
For GATCATCGGATGATC ((((((...)))))) the same measures were 45.9 °C and -36.9 kcal/mol.
For GATCATCGGGATGATC ((((((....)))))), the Tm in data set [1] stood at 53.5 °C. In addition, the folding enthalpy in data set [2] is -44 kcal/mol.
With GATCATCGTAATGATC ((((((....)))))), the Tm in data set [1] is 48.5 °C. In addition, in data set [2], the folding enthalpy is -39.5 kcal/mol.
For GATCATCGTATGATC ((((((...)))))) the same measures were 48.5 °C and -32.8 kcal/mol.
As for GATCATCGTGATGATC ((((((....)))))), the Tm in data set [1] came to 57.8 °C. In addition, the folding enthalpy in data set [2] is -38.4 kcal/mol.
Turning to GATCATCTAGATGATC ((((((....)))))), the Tm in data set [1] came to 52.7 °C. In addition, in data set [2], the folding enthalpy was -43.8 kcal/mol.
As to GATCATCTGCATGATC ((((((....)))))), the Tm in data set [1] is 46.2 °C. Further, in data set [2], the folding enthalpy was -36 kcal/mol.
In the case of GATCATGAAATGATC ((((((...)))))), the Tm in data set [1] is 58.9 °C. For the same sequence, the folding enthalpy in data set [2] was -40.9 kcal/mol.
On to GATCATGACATGATC ((((((...)))))), for which the Tm in data set [1] stood at 49.7 °C. Besides, the folding enthalpy in data set [2] is -40.3 kcal/mol.
For GATCATGACGATGATC ((((((....)))))) the same measures were 50.8 °C and -40.3 kcal/mol.
For GATCATGCCATGATC ((((((...)))))) the same measures were 50.9 °C and -40 kcal/mol.
For GATCATGGACATGATC ((((((....)))))) the same measures were 54.3 °C and -40.7 kcal/mol.
With GATCATGGATATGATC ((((((....)))))), the Tm in data set [1] amounted to 54.1 °C. Besides, in data set [2], the folding enthalpy was -37.9 kcal/mol.
For GATCATGGCAATGATC ((((((....)))))) the same measures were 56.7 °C and -41.9 kcal/mol.
On to GATCATGGGATGATC ((((((...)))))), for which, in data set [1], the Tm was 44.6 °C. Moreover, the folding enthalpy in data set [2] is -30.7 kcal/mol.
GATCATGGTAATGATC ((((((....)))))): the Tm in data set [1] worked out at 56.2 °C. Further, the folding enthalpy in data set [2] was -41.1 kcal/mol.
For the sequence GATCATGTAGATGATC ((((((....)))))), the Tm in data set [1] worked out at 51 °C. For the same sequence, in data set [2], the folding enthalpy is -38.9 kcal/mol.
For the sequence GATCATGTCCATGATC ((((((....)))))), the Tm in data set [1] is 54.8 °C. Further, the folding enthalpy in data set [2] is -42.5 kcal/mol.
For GATCATGTGCATGATC ((((((....)))))) the same measures were 50.3 °C and -32.3 kcal/mol.
GATCATGTGTATGATC ((((((....)))))): the Tm in data set [1] came to 48.4 °C. Moreover, the folding enthalpy in data set [2] was -41.9 kcal/mol.
For GATCATGTTAATGATC ((((((....)))))) the same measures were 56.2 °C and -40.5 kcal/mol.
For GATCATGTTTATGATC ((((((....)))))) the same measures were 50 °C and -39.1 kcal/mol.
With GATCATTACAATGATC ((((((....)))))), in data set [1], the Tm was found to be 49.7 °C. Further, in data set [2], the folding enthalpy is -37.9 kcal/mol.
For GATCATTAGATGATC ((((((...)))))) the same measures were 44.4 °C and -29.2 kcal/mol.
As for GATCATTAGCATGATC ((((((....)))))), the Tm in data set [1] came out at 44.2 °C. The folding enthalpy in data set [2] is -32.6 kcal/mol.
As to GATCATTATGATGATC ((((((....)))))), the Tm in data set [1] was 48.6 °C. Further, the folding enthalpy in data set [2] is -43.7 kcal/mol.
For GATCATTCATATGATC ((((((....)))))), the Tm in data set [1] stood at 48 °C. The folding enthalpy in data set [2] was -38.8 kcal/mol.
As for GATCATTCCAATGATC ((((((....)))))), the Tm in data set [1] was found to be 50.4 °C. Moreover, in data set [2], the folding enthalpy was -33.9 kcal/mol.
GATCATTCCATGATC ((((((...)))))): the Tm in data set [1] worked out at 51 °C. Besides, the folding enthalpy in data set [2] is -39.4 kcal/mol.
For GATCATTGAATGATC ((((((...)))))) the same measures were 44.4 °C and -35.9 kcal/mol.
With GATCATTGATATGATC ((((((....)))))), the Tm in data set [1] turned out to be 45.5 °C. Moreover, in data set [2], the folding enthalpy was -28 kcal/mol.
Consider GATCATTGTGATGATC ((((((....)))))), for which, in data set [1], the Tm was 51 °C. Also, the folding enthalpy in data set [2] is -43.4 kcal/mol.
For GATCATTGTTATGATC ((((((....)))))) the same measures were 47.3 °C and -37 kcal/mol.
GATCATTTTATGATC ((((((...)))))): the Tm in data set [1] was 51.4 °C. In addition, in data set [2], the folding enthalpy was -30.4 kcal/mol.
For GATCCAAATGTGGATC ((((((....)))))) the same measures were 48.5 °C and -33.8 kcal/mol.
Turning to GATCCAACATGGATC ((((((...)))))), the Tm in data set [1] was 50.4 °C. The folding enthalpy in data set [2] was -33.7 kcal/mol.
For GATCCAACCGTGGATC ((((((....)))))) the same measures were 49.8 °C and -30.3 kcal/mol.
For GATCCAACCTGGATC ((((((...)))))) the same measures were 50.4 °C and -31 kcal/mol.
Turning to GATCCAACCTTGGATC ((((((....)))))), in data set [1], the Tm is 51.5 °C. In addition, the folding enthalpy in data set [2] is -51.5 kcal/mol.
On to GATCCAACGATGGATC ((((((....)))))), for which the Tm in data set [1] turned out to be 48.1 °C. For the same sequence, the folding enthalpy in data set [2] is -34 kcal/mol.
For GATCCAACTTGGATC ((((((...)))))) the same measures were 51.2 °C and -29 kcal/mol.
On to GATCCAAGCCTGGATC ((((((....)))))), for which the Tm in data set [1] came to 50.6 °C. Further, in data set [2], the folding enthalpy is -40 kcal/mol.
Consider GATCCAAGCTGGATC ((((((...)))))), for which the Tm in data set [1] is 50.5 °C. Besides, the folding enthalpy in data set [2] is -28.8 kcal/mol.
For GATCCAAGCTTGGATC ((((((....)))))) the same measures were 54.8 °C and -54.6 kcal/mol.
For the sequence GATCCAAGGATGGATC ((((((....)))))), the Tm in data set [1] was 47.8 °C. The folding enthalpy in data set [2] is -27.5 kcal/mol.
For GATCCAATAGTGGATC ((((((....)))))), in data set [1], the Tm was 46.6 °C. Moreover, the folding enthalpy in data set [2] is -30.8 kcal/mol.
GATCCAATCGTGGATC ((((((....)))))): the Tm in data set [1] was determined as 49 °C. Further, the folding enthalpy in data set [2] was -38.5 kcal/mol.
